Assay results from ChEMBL document CHEMBL1157338, “5-alkylresorcinols from Merulius incarnatus” (J Nat Prod, 2006).
Values after ≈ are worked out from the molar mass of the structure shown. Active and inactive are the calls of the source. The rule behind the calls is not given here.

Key:
[1] = test system: Mycobacterium intracellulare; experiment: Antimicrobial activity against Mycobacterium intracellular ATCC 23068 by alamar blue method; assay type: functional, organism-based
Outline: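 Modified Alamar Blue procedure, highest concentration 20 µg/mL. IC50 taken from dose-response curves, with amphotericin B as positive control.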

Staphylococcus aureus = experiment: Antimicrobial activity against methicillin-resistant Staphylococcus aureus ATCC 43300 by antimicrobial susceptibility test; assay type: functional, organism-based
Cryptococcus neoformans = experiment: Antimicrobial activity against Cryptococcus neoformans ATCC 90113 by broth dilution method; assay type: functional, organism-based
Candida albicans = experiment: Antimicrobial activity against Candida albicans ATCC 90028 by broth dilution method; assay type: functional, organism-based
Pichia kudriavzevii = experiment: Antimicrobial activity against Candida krusei ATCC 6258 by broth dilution method; assay type: functional, organism-based
Aspergillus fumigatus = experiment: Antimicrobial activity against Aspergillus fumigatus ATCC 90906 by broth dilution method; assay type: functional, organism-based
Nakaseomyces glabratus = experiment: Antimicrobial activity against Candida glabrata ATCC 90030 by broth dilution method; assay type: functional, organism-based
Vero = experiment: Cytotoxicity against african green monkey Vero cells at 25 ug/ml; assay type: cell-based; conditions: chlorocebus sabaeus
Leishmania major = experiment: Antileishmanial activity against Leishmania major MRHO/IR/75/ER promastigotes after 72 hrs by alamar blue assay; assay type: functional, organism-based
Outline: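 Alamar Blue read-out against promastigotes, with pentamidine and amphotericin B as reference standards.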

O=C(O)c1cn(C2CC2)c2cc(N3CCNCC3)c(F)cc2c1=O [CIPROFLOXACIN]
IC50 [1]: 0.4 µg/mL (≈ 1.21 µM)

C=CCCC/C=C\C=C\CCCCCCCCc1cc(O)cc(O)c1
IC50 (Staphylococcus aureus): 15 µg/mL (≈ 43.8 µM)

C[C@@H]1[C@H](O)[C@@H](C)/C=C/C=C/C=C/C=C/C=C/C=C/C=C/[C@H](O[C@@H]2O[C@H](C)[C@@H](O)[C@H](N)[C@@H]2O)C[C@@H]2O[C@](O)(C[C@@H](O)C[C@@H](O)[C@H](O)CC[C@@H](O)C[C@@H](O)CC(=O)O[C@H]1C)C[C@H](O)[C@H]2C(=O)O [AMPHOTERICIN B]
IC50 (Cryptococcus neoformans): 0.75 µg/mL (≈ 0.812 µM)

CCCCCCCCCCCCCCCCCc1cc(O)cc(O)c1
Activity (Candida albicans): inactive
Activity (Pichia kudriavzevii): inactive
Activity (Aspergillus fumigatus): inactive
Activity (Nakaseomyces glabratus): inactive

CCCCC/C=C\C/C=C\CCCCCCCc1cc(O)cc(O)c1
IC50 (Staphylococcus aureus): 6.5 µg/mL (≈ 18.9 µM)

CCCCCCCC/C=C\CCCCCCCc1cc(O)cc(O)c1
IC50 [1]: 10 µg/mL (≈ 28.9 µM)
IC50 (Staphylococcus aureus): 8 µg/mL (≈ 23.1 µM)

C=CCCC/C=C\C/C=C\CCCCCCCc1cc(O)cc(O)c1
IC50 (Staphylococcus aureus): 2.5 µg/mL (≈ 7.3 µM)
Activity (Vero): Non-toxic
IC50 (Leishmania major): 3.6 µg/mL (≈ 10.5 µM)
IC90 (Leishmania major): 7 µg/mL (≈ 20.4 µM)

CCCCCCCCCCCCCCCc1cc(O)cc(O)c1
Activity (Candida albicans): inactive
Activity (Pichia kudriavzevii): inactive
Activity (Aspergillus fumigatus): inactive
Activity (Nakaseomyces glabratus): inactive

N=C(N)c1ccc(OCCCCCOc2ccc(C(=N)N)cc2)cc1 [PENTAMIDINE]
IC50 (Leishmania major): 0.6 µg/mL (≈ 1.76 µM)
IC90 (Leishmania major): 1.9 µg/mL (≈ 5.58 µM)
